Key:
[1] = tested on: K562; experiment: Antiproliferative activity against Bcr/Abl positive human K562 cells after 48 hrs by MTT method; type: functional, cell-based; settings: K562, 48 h
In short: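 Bcr–Abl positive K562 cells in exponential growth plated at 1 × 10⁴ cells/well and incubated 24 h at 37 °C. Compounds then added at various concentrations for 48 h. MTT (5 mg/mL) added for 4 h at 37 °C, supernatant discarded, formazan dissolved in DMSO. Absorbance read at 570 nm.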

[2] = molecular target: Bcr/Abl fusion protein (Homo sapiens, UniProt P00519); experiment: Inhibition of BCR/ABL (unknown origin) after 40 mins by ADP-Glo kinase assay; type: protein assay
Chain of Bcr/Abl fusion protein (P00519 whole entry, the tested form may be a part): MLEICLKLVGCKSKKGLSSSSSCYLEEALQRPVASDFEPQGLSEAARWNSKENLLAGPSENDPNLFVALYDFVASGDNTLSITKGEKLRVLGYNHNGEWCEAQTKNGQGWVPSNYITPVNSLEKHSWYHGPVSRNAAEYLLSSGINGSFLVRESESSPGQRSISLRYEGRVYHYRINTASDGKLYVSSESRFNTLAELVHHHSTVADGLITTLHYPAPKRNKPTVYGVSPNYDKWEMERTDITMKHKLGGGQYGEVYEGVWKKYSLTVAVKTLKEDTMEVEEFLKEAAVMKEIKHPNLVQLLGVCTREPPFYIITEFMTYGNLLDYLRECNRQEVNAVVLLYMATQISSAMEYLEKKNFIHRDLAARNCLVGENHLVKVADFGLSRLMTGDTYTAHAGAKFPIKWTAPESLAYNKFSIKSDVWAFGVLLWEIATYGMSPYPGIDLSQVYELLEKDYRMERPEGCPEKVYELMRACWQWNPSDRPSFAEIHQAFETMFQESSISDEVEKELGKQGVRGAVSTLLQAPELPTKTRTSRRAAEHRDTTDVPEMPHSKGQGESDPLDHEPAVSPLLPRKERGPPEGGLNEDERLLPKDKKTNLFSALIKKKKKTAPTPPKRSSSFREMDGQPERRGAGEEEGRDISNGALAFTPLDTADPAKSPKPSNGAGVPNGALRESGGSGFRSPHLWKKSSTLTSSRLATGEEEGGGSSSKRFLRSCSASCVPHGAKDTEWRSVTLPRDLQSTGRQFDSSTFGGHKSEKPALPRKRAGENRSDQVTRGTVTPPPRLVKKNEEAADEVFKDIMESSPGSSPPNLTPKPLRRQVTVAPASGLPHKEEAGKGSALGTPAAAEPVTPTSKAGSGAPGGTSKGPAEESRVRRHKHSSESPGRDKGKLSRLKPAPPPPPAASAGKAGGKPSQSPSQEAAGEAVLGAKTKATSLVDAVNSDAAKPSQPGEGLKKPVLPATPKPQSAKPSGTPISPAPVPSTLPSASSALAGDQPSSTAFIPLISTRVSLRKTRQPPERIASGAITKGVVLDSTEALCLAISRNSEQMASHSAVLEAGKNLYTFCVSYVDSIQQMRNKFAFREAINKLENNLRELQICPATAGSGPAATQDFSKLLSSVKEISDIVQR
Chain of Bcr/Abl fusion protein (P11274 whole entry, further chain, the tested form may be a part): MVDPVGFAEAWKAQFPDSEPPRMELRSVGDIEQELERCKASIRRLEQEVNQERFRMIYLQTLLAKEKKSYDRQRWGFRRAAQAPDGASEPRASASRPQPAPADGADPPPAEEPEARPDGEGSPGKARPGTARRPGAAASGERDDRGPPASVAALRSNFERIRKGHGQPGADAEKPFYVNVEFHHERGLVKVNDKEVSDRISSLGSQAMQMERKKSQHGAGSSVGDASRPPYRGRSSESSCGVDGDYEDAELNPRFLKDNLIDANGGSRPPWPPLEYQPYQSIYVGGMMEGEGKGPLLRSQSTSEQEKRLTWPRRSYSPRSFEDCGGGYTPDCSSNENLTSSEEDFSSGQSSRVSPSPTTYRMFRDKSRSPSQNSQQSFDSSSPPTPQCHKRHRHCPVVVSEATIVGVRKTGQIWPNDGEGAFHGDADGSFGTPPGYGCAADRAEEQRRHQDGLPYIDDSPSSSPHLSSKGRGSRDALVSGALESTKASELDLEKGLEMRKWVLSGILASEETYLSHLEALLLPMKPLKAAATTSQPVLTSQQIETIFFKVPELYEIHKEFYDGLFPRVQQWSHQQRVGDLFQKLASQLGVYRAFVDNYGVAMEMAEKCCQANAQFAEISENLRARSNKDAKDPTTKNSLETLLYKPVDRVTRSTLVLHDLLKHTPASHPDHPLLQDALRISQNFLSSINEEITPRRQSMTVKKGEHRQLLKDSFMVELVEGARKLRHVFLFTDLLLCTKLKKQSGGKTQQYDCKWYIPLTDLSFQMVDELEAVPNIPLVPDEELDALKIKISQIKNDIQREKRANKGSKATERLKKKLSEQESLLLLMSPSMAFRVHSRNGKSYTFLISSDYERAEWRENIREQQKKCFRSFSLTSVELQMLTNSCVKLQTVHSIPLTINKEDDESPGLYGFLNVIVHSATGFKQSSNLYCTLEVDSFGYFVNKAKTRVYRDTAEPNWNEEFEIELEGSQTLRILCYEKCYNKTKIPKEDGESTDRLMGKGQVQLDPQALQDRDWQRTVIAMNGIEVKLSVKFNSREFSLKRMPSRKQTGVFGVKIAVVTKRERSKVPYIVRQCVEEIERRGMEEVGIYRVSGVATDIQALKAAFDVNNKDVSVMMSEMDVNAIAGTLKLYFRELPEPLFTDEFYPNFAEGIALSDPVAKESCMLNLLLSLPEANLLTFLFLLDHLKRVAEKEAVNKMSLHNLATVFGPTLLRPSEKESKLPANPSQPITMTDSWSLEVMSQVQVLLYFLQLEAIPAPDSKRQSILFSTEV

Structure (SMILES) | IC50 [1] [µM] | IC50 [2] [µM]
Cc1ccc(Nc2cc(-c3ccc(C(=O)N4CCN(C(=O)c5ccccc5F)CC4)cc3)ncn2)cc1 | > 500 | 
COc1cccc(Nc2cc(-c3ccc(C(=O)N4CCN(C(=O)c5ccccc5Cl)CC4)cc3)ncn2)c1 | 102 | 
O=C(c1ccc(-c2cc(Nc3ccc(Cl)cc3Cl)ncn2)cc1)N1CCN(C(=O)c2ccccc2F)CC1 | > 500 | > 500
O=C(c1ccc(-c2cc(Nc3cccc(C(F)(F)F)c3)ncn2)cc1)N1CCN(C(=O)c2ccccc2F)CC1 |  | 0.872
O=C(c1ccc(-c2cc(Nc3ccc(C(F)(F)F)cc3)ncn2)cc1)N1CCN(C(=O)c2ccccc2F)CC1 | 283 | 78.6
O=C(c1ccc(-c2cc(Nc3ccc(F)cc3)ncn2)cc1)N1CCN(C(=O)c2cccc(C(F)(F)F)c2)CC1 | 86.9 | 1.44
O=C(c1ccc(-c2cc(Nc3cccc(C(F)(F)F)c3)ncn2)cc1)N1CCN(C(=O)c2cccc(C(F)(F)F)c2)CC1 | 25.9 | 0.563
CC(=O)c1cccc(Nc2cc(-c3ccc(C(=O)N4CCN(C(=O)c5ccccc5F)CC4)cc3)ncn2)c1 |  | 0.385
O=C(c1ccc(-c2cc(Nc3ccc(F)cc3)ncn2)cc1)N1CCN(C(=O)c2ccccc2F)CC1 | 363 | 277
O=C(c1ccc(-c2cc(Nc3cccc(F)c3)ncn2)cc1)N1CCN(C(=O)c2ccccc2Cl)CC1 |  | 6.06
O=C(c1ccc(-c2cc(Nc3cccc(Br)c3)ncn2)cc1)N1CCN(C(=O)c2ccccc2F)CC1 | > 500 | > 500
O=C(c1ccc(-c2cc(Nc3cc(C(F)(F)F)cc(C(F)(F)F)c3)ncn2)cc1)N1CCN(C(=O)c2ccccc2F)CC1 | 60.4 | 0.13
O=C(c1ccc(-c2cc(Nc3ccc(F)c(F)c3)ncn2)cc1)N1CCN(C(=O)c2ccccc2F)CC1 | > 500 | > 500
CC(C)(C)c1ccc(Nc2cc(-c3ccc(C(=O)N4CCN(C(=O)c5ccccc5Cl)CC4)cc3)ncn2)cc1 |  | > 500
O=C(c1ccc(-c2cc(Nc3ccccc3Cl)ncn2)cc1)N1CCN(C(=O)c2ccccc2Cl)CC1 | 21.4 | 0.07
COc1cccc(Nc2cc(-c3ccc(C(=O)N4CCN(C(=O)c5cccc(C(F)(F)F)c5)CC4)cc3)ncn2)c1 | 106 | 13.5
Cc1ccc(NC(=O)c2ccc(CN3CCN(C)CC3)cc2)cc1Nc1nccc(-c2cccnc2)n1 [IMATINIB] | 4.12 | 
O=C(c1ccc(-c2cc(Nc3ccc(Cl)cc3Cl)ncn2)cc1)N1CCN(C(=O)c2cccc(C(F)(F)F)c2)CC1 | 562 | 266
O=C(c1ccc(-c2cc(Nc3ccc(Br)cc3)ncn2)cc1)N1CCN(C(=O)c2ccccc2F)CC1 | 306 | 
CC(C)(C)c1ccc(Nc2cc(-c3ccc(C(=O)N4CCN(C(=O)c5ccccc5F)CC4)cc3)ncn2)cc1 | > 500 | 354
O=C(c1ccc(-c2cc(Nc3ccc(Cl)c(Cl)c3)ncn2)cc1)N1CCN(C(=O)c2ccccc2F)CC1 | > 500 | > 500
CC(C)c1cccc(Nc2cc(-c3ccc(C(=O)N4CCN(C(=O)c5ccccc5F)CC4)cc3)ncn2)c1 | > 500 | > 500
O=C(c1ccc(-c2cc(Nc3ccccc3Cl)ncn2)cc1)N1CCN(C(=O)c2ccccc2F)CC1 | 80.7 | 141
O=C(c1ccc(-c2cc(Nc3ccccc3F)ncn2)cc1)N1CCN(C(=O)c2ccccc2F)CC1 | 14.5 | 0.05
Cc1ccc(Nc2cc(-c3ccc(C(=O)N4CCN(C(=O)c5ccccc5F)CC4)cc3)ncn2)cc1Cl | > 500 | > 500
COc1cccc(Nc2cc(-c3ccc(C(=O)N4CCN(C(=O)c5ccccc5F)CC4)cc3)ncn2)c1 |  | 16.1
O=C(c1ccc(-c2cc(Nc3cccc(F)c3)ncn2)cc1)N1CCN(C(=O)c2ccccc2F)CC1 | 17.8 | 0.017
O=C(c1ccc(-c2cc(Nc3cccc(Cl)c3)ncn2)cc1)N1CCN(C(=O)c2ccccc2F)CC1 |  | 91.8
